Test results published in ChEMBL document CHEMBL1149797, “Synthesis and in vitro antibacterial activities of novel oxazolidinones” (Eur J Med Chem, 2008).
≈ marks a conversion by molar mass, not a printed value.

Experiments:
Assay type in all cases: functional
[1] = tested on: Bacillus cereus; test: Antibacterial activity against Bacillus cereus ATCC 11778 by broth microdilution technique
Procedure, shortened: (§1)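 Broth microdilution per CLSI (NCCLS) guidelines. Compounds were dissolved in DMSO with water added to give an 80% DMSO stock, then diluted 1:10 to working solutions in water or medium. They were tested at 0.125, 0.25, 0.5, 1, 2, 4, 8 and 16 (two-fold series) against the final inoculum. Each run included sterility controls and vehicle controls (plain medium; 4%, 2%, 1% DMSO). MIC was read as growth inhibition.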

[2] = tested on: Staphylococcus aureus; test: Antibacterial activity against Staphylococcus aureus ATCC 25923 by broth microdilution technique; procedure, shortened: as §1
[3] = tested on: Staphylococcus epidermidis; test: Antibacterial activity against Staphylococcus epidermidis ATCC 155 by broth microdilution technique; procedure, shortened: as §1
[4] = tested on: Bacillus pumilus; test: Antibacterial activity against Bacillus pumilus ATCC 14884 by broth microdilution technique; procedure, shortened: as §1
[5] = tested on: Enterococcus faecalis; test: Antibacterial activity against Enterococcus faecalis ATCC 35550 by broth microdilution technique; procedure, shortened: as §1
[6] = tested on: Streptococcus pyogenes; test: Antibacterial activity against Streptococcus pyogenes ATCC 14289 by broth microdilution technique; procedure, shortened: as §1
[7] = tested on: Enterococcus faecalis; test: Antibacterial activity against Enterococcus faecalis ATCC 14506 by broth microdilution technique; procedure, shortened: as §1
[8] = tested on: Staphylococcus aureus; test: Antibacterial activity against Staphylococcus aureus ATCC 14154 by broth microdilution technique
Procedure, shortened: (§2)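 Broth microdilution per NCCLS/CLSI. Compounds dissolved in DMSO with water added to give an 80% DMSO stock. Stock diluted 1:10 in 4-8% DMSO in water or medium to make the working solution. Tested at […]. Sterility controls run with each set. Inoculum viability controls included plain medium and 4%, 2% and 1% DMSO vehicle. MIC taken as growth inhibition.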

[9] = tested on: Enterococcus faecalis; test: Antibacterial activity against multidrug-resistant Enterococcus faecalis ATCC 700802 by broth microdilution technique; procedure, shortened: as §2
[10] = tested on: Staphylococcus aureus; test: Antibacterial activity against Staphylococcus aureus ATCC 9144 by broth microdilution technique; procedure, shortened: as §2
[11] = tested on: Staphylococcus aureus; test: Antibacterial activity against linezolid-resistant Staphylococcus aureus NRS 120 with G 2576T mutation by broth microdilution technique; procedure, shortened: as §2
[12] = tested on: Enterococcus faecium; test: Antibacterial activity against vancomycin-resistant Enterococcus faecium ATCC 700221 by broth microdilution technique; procedure, shortened: as §2
[13] = tested on: Staphylococcus aureus; test: Antibacterial activity against methicillin-resistant Staphylococcus aureus ATCC 700699 by broth microdilution technique; procedure, shortened: as §2
[14] = tested on: Streptococcus pneumoniae; test: Antibacterial activity against multidrug-resistant Streptococcus pneumoniae ATCC 700904 by broth microdilution technique; procedure, shortened: as §2
[15] = tested on: Staphylococcus aureus; test: Antibacterial activity against linezolid-resistant Staphylococcus aureus NRS 119 with G 2576T mutation by broth microdilution technique; procedure, shortened: as §2
[16] = tested on: Staphylococcus aureus; test: Antibacterial activity against Staphylococcus aureus ATCC 29213 by broth microdilution technique; procedure, shortened: as §2

Compound | MIC [1] [µg/mL] | MIC [2] [µg/mL] | MIC [3] [µg/mL] | MIC [4] [µg/mL] | MIC [5] [µg/mL] | MIC [6] [µg/mL] | MIC [7] [µg/mL] | MIC [8] [µg/mL] | MIC [9] [µg/mL] | MIC [10] [µg/mL] | MIC [11] [µg/mL] | MIC [12] [µg/mL] | MIC [13] [µg/mL] | MIC [14] [µg/mL] | MIC [15] [µg/mL] | MIC [16] [µg/mL]
CC(=O)NC[C@H]1CN(c2ccc(N3CCN(C(=O)/C=C/c4ccncc4)CC3)c(F)c2)C(=O)O1 | 1 (≈ 2.14 µM) | 4 (≈ 8.56 µM) | 2 (≈ 4.28 µM) | 1 (≈ 2.14 µM) | 2 (≈ 4.28 µM) | 0.5 (≈ 1.07 µM) |  |  |  |  |  |  |  |  |  | 
CC(=O)NC[C@H]1CN(c2ccc(N3CCN(C(=O)/C=C/c4ccc[nH]4)CC3)c(F)c2)C(=O)O1 | 1 (≈ 2.2 µM) | 1 (≈ 2.2 µM) | 0.5 (≈ 1.1 µM) | 1 (≈ 2.2 µM) | 1 (≈ 2.2 µM) | 1 (≈ 2.2 µM) |  |  |  |  |  |  |  |  |  | 
CC(=O)NC[C@H]1CN(c2ccc(N3CCN(C(=O)/C=C/c4ccc([N+](=O)[O-])o4)CC3)c(F)c2)C(=O)O1 | ≤ 0.12 | 0.12 (≈ 0.239 µM) | ≤ 0.12 | ≤ 0.12 | 0.25 (≈ 0.499 µM) | ≤ 0.12 | 0.25 (≈ 0.499 µM) | 0.12 (≈ 0.239 µM) | 0.5 (≈ 0.997 µM) | 0.12 (≈ 0.239 µM) | 2 (≈ 3.99 µM) | 0.12 (≈ 0.239 µM) | 0.12 (≈ 0.239 µM) | 0.25 (≈ 0.499 µM) | 2 (≈ 3.99 µM) | 0.12 (≈ 0.239 µM)
CC(=O)NC[C@H]1CN(c2ccc(N3CCN(C/C=C/c4ccco4)CC3)c(F)c2)C(=O)O1 | 0.5 (≈ 1.13 µM) | 2 (≈ 4.52 µM) | 8 (≈ 18.1 µM) | 2 (≈ 4.52 µM) | 2 (≈ 4.52 µM) | 0.5 (≈ 1.13 µM) |  |  |  |  |  |  |  |  |  | 
CC(=O)NC[C@H]1CN(c2ccc(N3CCN(C(=O)/C=C/c4ccc(C)o4)CC3)c(F)c2)C(=O)O1 | 1 (≈ 2.13 µM) | 2 (≈ 4.25 µM) | 0.5 (≈ 1.06 µM) | 1 (≈ 2.13 µM) | 1 (≈ 2.13 µM) | 0.5 (≈ 1.06 µM) |  |  |  |  |  |  |  |  |  | 
CC(=O)NC[C@H]1CN(c2ccc(N3CCN(C(=O)/C=C/c4ccc(COC(C)=O)o4)CC3)c(F)c2)C(=O)O1 | 4 (≈ 7.57 µM) | 2 (≈ 3.78 µM) | 2 (≈ 3.78 µM) | 4 (≈ 7.57 µM) | 4 (≈ 7.57 µM) | 2 (≈ 3.78 µM) |  |  |  |  |  |  |  |  |  | 

Continued by falling MIC [1], values first:

MIC [1] [µg/mL] | MIC [2] [µg/mL] | MIC [3] [µg/mL] | MIC [4] [µg/mL] | MIC [5] [µg/mL] | MIC [6] [µg/mL] | Compound | MIC [7] [µg/mL] | MIC [8] [µg/mL] | MIC [9] [µg/mL] | MIC [10] [µg/mL] | MIC [11] [µg/mL] | MIC [12] [µg/mL] | MIC [13] [µg/mL] | MIC [14] [µg/mL] | MIC [15] [µg/mL] | MIC [16] [µg/mL]
0.5 (≈ 1.06 µM) | 0.5 (≈ 1.06 µM) | 1 (≈ 2.12 µM) | 0.5 (≈ 1.06 µM) | 0.5 (≈ 1.06 µM) |  | CC(=O)NC[C@H]1CN(c2ccc(N3CCN(C(=O)/C=C/c4ccsc4)CC3)c(F)c2)C(=O)O1 |  |  |  |  |  |  |  |  |  | 
0.5 (≈ 1.1 µM) | 0.5 (≈ 1.1 µM) | 1 (≈ 2.19 µM) | 0.5 (≈ 1.1 µM) | 0.5 (≈ 1.1 µM) |  | CC(=O)NC[C@H]1CN(c2ccc(N3CCN(C(=O)/C=C/c4ccco4)CC3)c(F)c2)C(=O)O1 |  |  |  |  |  |  |  |  |  | 
0.5 (≈ 1.06 µM) | 1 (≈ 2.12 µM) | 0.5 (≈ 1.06 µM) | 0.5 (≈ 1.06 µM) | 0.5 (≈ 1.06 µM) | 1 (≈ 2.12 µM) | CC(=O)NC[C@H]1CN(c2ccc(N3CCN(C(=O)/C=C/c4cccs4)CC3)c(F)c2)C(=O)O1 |  |  |  |  |  |  |  |  |  | 
0.25 (≈ 0.513 µM) | 1 (≈ 2.05 µM) | 0.5 (≈ 1.03 µM) | 0.25 (≈ 0.513 µM) | 1 (≈ 2.05 µM) | 0.12 (≈ 0.246 µM) | CC(=O)NC[C@H]1CN(c2ccc(N3CCN(C/C=C/c4ccc([N+](=O)[O-])o4)CC3)c(F)c2)C(=O)O1 |  |  |  |  |  |  |  |  |  | 
